The list is not random: actives were taken first. Their share in the collection is about 3.5%.
MrgX1 antag = antagonists of human MrgX1 receptor, primary screen, HEK293 cells, Fluo-4 calcium flux. BAM8-22 antagonism; hits give low values. AID 588676, 2011. actives 1.3% (n = 310,000). B-score at 10 µM. Mas-related G-protein coupled receptor member X1 (Homo sapiens), Q96LB2;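 active means calcium-response B-score plate-corrected more than 3 library SD below zero, starting fluorescence within 5 deviations, no agonist response on first addition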;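 further: peak minus trough fluorescence over baseline after final BAM8-22 challenge near maximal dose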
Target sequence (Q96LB2 whole entry, looked up): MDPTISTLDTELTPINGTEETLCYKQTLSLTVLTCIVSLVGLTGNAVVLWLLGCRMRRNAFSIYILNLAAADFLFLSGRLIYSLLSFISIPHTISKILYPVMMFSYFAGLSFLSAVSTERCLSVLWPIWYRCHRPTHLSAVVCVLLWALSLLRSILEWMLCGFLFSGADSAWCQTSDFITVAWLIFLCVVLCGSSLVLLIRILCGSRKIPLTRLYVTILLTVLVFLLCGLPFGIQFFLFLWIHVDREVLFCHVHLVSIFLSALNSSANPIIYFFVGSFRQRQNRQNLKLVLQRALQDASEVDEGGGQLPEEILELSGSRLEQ
RGS4 pot = RGS4 potentiators or activators, primary screen, cell-based, HEK293 M3R inducible RGS4, calcium flux | actives 0.92% (n = 310,000) | carbachol calcium flux Fluo4; hits give low values | B-score at 10 µM;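 active means B-score of the integrated calcium signal more than 4 SD below the library mean, with starting fluorescence not abnormally high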;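 further: negative B-score means reduced calcium response which marks RGS4 activation or potentiation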
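Assay system: HEK293 FlpIn-TREx cells, stable M3R, doxycycline-inducible RGS4 / Probe or stimulus: carbachol, ECmax concentration / Times: overnight RGS4 induction, 30 min dye load 37 °C, 20 min compound RT / Signal: kinetic calcium fluorescence imaging with Fluo4-AM dye, 2 µM / Measure: Agonist-evoked peak-minus-minimum fluorescence over baseline, integrated ratio, B score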
MrgX1 PAM = positive allosteric modulators of MrgX1, primary screen, HEK293 cells, Fluo-4 calcium flux; FDSS; hits give high values; B-score at 10 µM; actives 0.63% (n = 310,000); AID 588675, 2011;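 active means plate-corrected calcium response at least 3 library SD above typical, normal starting fluorescence, not activating the receptor alone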;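 further: compound read alongside a low EC10 to EC30 dose of BAM8-22 agonist; peak minus trough fluorescence over baseline measured at the second addition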
RGS4 block = RGS4 inhibitors, primary screen, cell-based, HEK293 M3R inducible RGS4, calcium flux; Fluo-4 calcium flux; hits give high values; triggered by carbachol at its EC20; B-score at 10 µM; actives 0.45% (n = 310,000); AID 463165, 2010;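 active means B-score, a plate-corrected calcium signal, over three deviations above library mean, with baseline fluorescence within five deviations of library mean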;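 further: RGS4 expression induced by doxycycline in cells with stable M3 receptor; B-score is computed from the integrated fluorescence ratio over baseline after carbachol; higher B-score means a larger calcium signal and so more RGS4 inhibition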
Target sequence (P49798 whole entry, looked up): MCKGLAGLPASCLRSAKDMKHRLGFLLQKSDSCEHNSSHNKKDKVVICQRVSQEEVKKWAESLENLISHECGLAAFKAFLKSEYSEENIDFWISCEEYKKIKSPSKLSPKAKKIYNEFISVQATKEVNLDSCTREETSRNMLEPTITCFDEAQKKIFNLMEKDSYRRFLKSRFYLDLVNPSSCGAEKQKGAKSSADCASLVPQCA
MrgX1 agonist = agonists of human MrgX1 receptor, primary screen, HEK293 cells, Fluo-4 calcium flux; AID 588627, 2011; actives 0.44% (n = 310,000); Fluo-4 calcium fluorescence, agonist mode; hits give high values; Mas-related G-protein coupled receptor member X1 (Homo sapiens), Q96LB2; B-score at 10 µM;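 active means calcium response B-score plate-corrected fluorescence ratio at least 3 library SD, with starting fluorescence B-score inside 5 SD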
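Material: MrgX1-expressing HEK293 cells / Dosing: compound as first of three additions / Incubation: overnight seeding, then 1 h dark dye loading / Signal: Fluo-4 NW calcium fluorescence / Evaluation: B-scored fluorescence response ratio / Benchmarks: positive and negative control wells on each plate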
MrgX1 ag confirm = MrgX1 receptor agonists, duplicate retest, confirmation, HEK293 cells, Fluo-4 calcium flux; shares compounds with MrgX1 agonist; Fluo-4 calcium fluorescence, FDSS; activation, % at 10 µM; actives 78% (n = 600); AID 602412, 2012;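 active means calcium signal rise, corrected for plate position, at least 3 library SD high, with starting brightness within 5 such deviations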
HEK293 Ca flux = nonspecific calcium signal in parental HEK293, confirmation, counter-screen for MrgX1 antagonist project, parental HEK293 cells, Fluo-4 calcium flux; shares compounds with MrgX1 antag; Fluo-4 calcium fluorescence, FDSS; fluorescence ratio F(max-min)/F0 at 10 µM; actives 2% (n = 4,000); AID 624111, 2012;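 active means duplicate-averaged calcium fluorescence ratio at least three times the standard deviation of buffer wells, a nonspecific response in parental cells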
HEK293 Ca counter = calcium response in parental HEK293 cells, primary screen, counter-screen for MrgX1 allosteric activator project, cell-based, Fluo-4 calcium flux, duplicate. shares compounds with MrgX1 antag. Fluo-4 fluorescence ratio; hits give high values. fluorescence ratio F(max-min)/F0 at 10 µM. actives 0.4% (n = 4,000). AID 624114, 2012;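 active means calcium fluorescence ratio, averaged over duplicates, at least 3 SD of the buffer-well ratio, meaning a nonspecific response in receptor-free cells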;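 further: untransfected parental HEK293 lacking MrgX1 used as counterscreen for MrgX1 allosteric activators; fluorescence change taken during the second addition on a kinetic imager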
HEK293 Ca cntr2 = calcium response in parental HEK293 cells, primary screen, counter-screen for MrgX1 agonist project, cell-based, Fluo-4 calcium flux, duplicate, agonist mode; fluorescence ratio F(max-min)/F0 at 10 µM; Fluo-4 calcium fluorescence (FDSS); hits give high values; shares compounds with MrgX1 antag; AID 624115, 2012; actives 8.7% (n = 4,000);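 active means calcium fluorescence ratio at least three times the spread of buffer wells, meaning a non-specific response in parental cells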
Numbers stand for hits; – = inactive; · = no result given.

SMILES | MrgX1 antag | RGS4 pot | MrgX1 PAM | RGS4 block | MrgX1 agonist | MrgX1 ag confirm | HEK293 Ca flux | HEK293 Ca counter | HEK293 Ca cntr2
CC(=O)c1c(C)[nH]c(C(=O)Nc2ccc(F)cc2F)c1C | – | – | – | – | – | · | · | · | ·
CCc1cccc(NC(=O)CCc2nc(-c3cccs3)no2)c1 | – | – | – | – | – | · | · | · | ·
COCCCNC(=O)Cn1cc(/C=C(\C#N)C(=O)NC2CCCC2)c2ccccc21 | – | – | – | – | – | · | · | · | ·
O=C(Nc1ccc(C(=O)O)cc1)/C(=C\C=C\c1ccccc1)NC(=O)c1cccc(Br)c1 | – | – | – | – | – | · | · | · | ·
O=C(CCc1nnc2ccc(NCc3ccco3)nn12)N1CCN(c2ccc(F)cc2)CC1 | – | – | – | – | – | · | · | · | ·
Oc1cccc(Nc2nc(O)c(/C=C3\C=Nc4ccccc43)s2)c1 | – | · | – | · | 39 | 416% | – | – | 76
O=C(NC(=S)Nc1ccccc1Cl)c1ccco1 | – | – | – | – | – | · | · | · | ·
O=C(COC(=O)c1ccccc1N1C(=O)C2C3CCC(C3)C2C1=O)c1ccccc1 (configuration not stated) | – | – | – | – | – | · | · | · | ·
O=C(NC(=S)NNC(=O)c1cccs1)c1ccc(Br)o1 | – | – | – | – | 100 | 710% | – | – | 137
CSc1ncccc1C(=O)NCc1ccc(C)cc1 | – | – | – | – | – | · | · | · | ·
Cc1cc(N2CCN(c3ccccc3)CC2)nc(N)n1 | – | – | – | – | 43 | 252% | – | – | –
COc1cccc(-c2nnc(NC(=O)c3cccc(F)c3)o2)c1 | – | – | – | – | 28 | 686% | – | – | 107
CCc1nc2ccccc2n1Cc1ccc(OC)c(OC)c1 | – | – | – | – | 41 | – | – | – | –
CCOc1ccccc1NC(=O)c1ccc2c(c1)C(=O)N(CC)C2=O | – | – | – | – | – | · | · | · | ·
COc1cccc(Nc2nc3ccccc3n3nnnc23)c1 | – | – | – | – | 31 | 125% | – | – | –
COc1ccc(-c2cc(=O)oc3cc(OCC(=O)NCc4ccccn4)ccc23)cc1 | – | – | – | – | – | · | · | · | ·
CC(C)C[C@H]1CN=C(Nc2ccccc2)N1CCc1ccc(F)cc1 | – | · | – | · | 120 | 575% | – | – | 106
CCCN1C2CCCC1CC(NC(=O)NC1CCCCC1)C2 (configuration not stated) | – | – | – | – | – | · | · | · | ·
O=C1COc2ccc(S(=O)(=O)CCC(=O)N3CCN(c4cccc(C(F)(F)F)c4)CC3)cc2N1 | – | – | – | – | – | · | · | · | ·
COC(=O)c1ccccc1NC(=O)CC(=O)Nc1ccccc1C(=O)OC | – | – | – | – | – | · | · | · | ·
CCOc1ccccc1N(CC(=O)N1CCOCC1)S(=O)(=O)c1ccccc1 | – | – | – | – | 138 | 541% | – | – | 103
Cc1ccc(NC(=O)CSc2nc3ccccc3c(=O)n2CCCN2CCCCC2)cc1Cl | – | – | – | – | – | · | · | · | ·
CCc1ccc2oc(=O)cc(CN3CCCCC3)c2c1 | – | – | – | – | – | · | · | · | ·
CCOc1ccc(CN2CCC(C(=O)N3CCN(c4ccccc4F)CC3)CC2)cc1OC | – | – | – | – | – | · | · | · | ·
CC(=O)NC(Cc1ccc(F)cc1)C(=O)NC1CCN(C(=O)Nc2cccc(C)c2)CC1 (configuration not stated) | – | – | – | – | – | · | · | · | ·
SMILES | MrgX1 antag | RGS4 pot | MrgX1 PAM | RGS4 block | MrgX1 agonist | MrgX1 ag confirm | HEK293 Ca flux | HEK293 Ca counter | HEK293 Ca cntr2
CC(C)C(=O)N1CCN(c2ccccc2NC(=S)NC(=O)Cc2ccccc2)CC1 | – | – | – | – | – | · | · | · | ·
O=C(NCCc1ccccn1)c1nc(Cn2ccc([N+](=O)[O-])n2)no1 | – | – | – | – | – | · | · | · | ·
COC(=O)Cc1nc(NC(=O)c2cccs2)sc1C | – | – | – | – | 28 | 149% | – | – | –
CC1(C)N=C(N)N=C(N)N1c1ccccc1 | – | – | – | – | – | · | · | · | ·
COc1ccc(OC)c(NC(=O)Nc2c(O)ccc3ccccc23)c1 | – | – | – | – | 29 | – | – | – | –
O=C1Cc2ccccc2Sc2ccc(O)cc21 | – | – | – | – | 29 | 114% | – | – | –
Cc1nc(N)ncc1Sc1ccccc1 | – | – | – | – | – | · | · | · | ·
O=C(Nc1ccc(Cl)c(Cl)c1)c1cccnc1 | – | – | – | – | – | · | · | · | ·
Cc1ccc(-c2cc(NC(=O)CCl)n(-c3ccccc3)n2)cc1 | – | – | – | – | 35 | 150% | – | – | –
CCOc1cc(/C=C/C(=O)c2ccc(OC)c(CN3CCOCC3)c2)cc(Br)c1O | – | – | – | – | 143 | 675% | – | – | 131
O=C(CN(c1ccc(F)cc1)S(=O)(=O)c1ccc2c(c1)OCCO2)Nc1cccnc1 | – | – | – | – | 40 | – | – | – | –
CC(C)Cc1csc(NC(=O)c2ccc(Cl)cc2)c1C(=O)O | – | – | – | – | 37 | 224% | – | – | 52
O=C(O)CSc1nnnn1-c1ccccc1 | – | – | – | – | – | · | · | · | ·
COc1ccc(S(=O)(=O)Nc2c(O)ccc3ccccc23)cc1OC | – | – | – | – | 27 | – | – | – | –
CCOc1ccccc1N(CC(=O)N1CCCCCC1)S(=O)(=O)c1ccc(C)cc1 | – | – | – | – | 34 | 142% | – | – | 50
Cc1nc(Nc2ccc(S(N)(=O)=O)cc2)sc1C(=O)Nc1ccccc1 | – | – | – | – | 32 | 227% | – | – | –
COC(=O)c1ccc(Cl)cc1N(Cc1c(F)cccc1Cl)S(C)(=O)=O | – | – | – | – | 71 | 290% | – | – | 61
